From paper PMC10395482 (Heliyon, 2023) come the findings set out here.

One assay concerns MHCC97L xenograft. Briefly: MHCC97L subcutaneous xenograft. It is filed as in vivo, BALB/c nude mice. Particulars: 14 days. A digest of the protocol: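 Five-week-old male BALB/c nude mice received MHCC97L cells subcutaneously in the axilla (1 × 10^7 cells in 0.1 mL saline). At 50 mm3 they were randomized to groups and given the test compound in saline by tail vein (10, 20, 30 mg/kg; 0.1 mL/20 g). Tumor volume, calculated as (short diameter)2 × long diameter/2, and body weight were recorded every 2 days. Mice were sacrificed after 14 days; one-way ANOVA with Dunnett's test was used.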

Assay [1] has as its system chick embryo chorioallantoic membrane. In words: Chick chorioallantoic membrane. It is filed as in vivo. Particulars: VEGF 0.5 μg, 48 h; n = 5. In a few lines:
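Fertilized eggs were held at 37 °C and 60% humidity for 5 days and turned 180° every 24 h. On day 6 the shell was opened along the air chamber and sterile rubber rings were placed at the aorta. Test compound in saline (0, 10, 50, 250 μM; 50 μL) was added inside the ring, and eggs were sealed for 48 h. Vascular density was calculated as vessel area/view area from stereomicroscope images.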

On to `Clc1ccc(Nc2nnc(Cc3ccncc3)c3ccccc23)cc1` [PTK787], for which the “Tumor Inhibition Rate” value in the assay on MHCC97L xenograft (PTK787 50 mg/kg, n = 5) stood at 88.78%. Moreover, the “Tumor Weight” value in the assay on MHCC97L xenograft (PTK787 50 mg/kg, mean ± SD, n = 5, *** p < 0.001 vs saline) is recorded as 0.146 ± 0.049 *** g. In the assay on MHCC97L xenograft (SAIF 10, 20, 30 mg/kg or PTK787 50 mg/kg, vs control), the “tumor growth, volume and weight (in words)” value was “decreased MHCC97L transplanted tumor growth and significantly reduced mean tumor volume”.
VEGF: the “angiogenesis in CAM, VEGF alone” value in assay [1] is “significantly increased neoangiogenesis”.
